Data published in ChEMBL document CHEMBL1122616, “Latent inhibitors of aldehyde dehydrogenase as alcohol deterrent agents” (J Med Chem, 1984).

Target: T1, Aldehyde dehydrogenase 1A1 (Rattus norvegicus) (UniProt P51647)
T1 sequence (whole entry): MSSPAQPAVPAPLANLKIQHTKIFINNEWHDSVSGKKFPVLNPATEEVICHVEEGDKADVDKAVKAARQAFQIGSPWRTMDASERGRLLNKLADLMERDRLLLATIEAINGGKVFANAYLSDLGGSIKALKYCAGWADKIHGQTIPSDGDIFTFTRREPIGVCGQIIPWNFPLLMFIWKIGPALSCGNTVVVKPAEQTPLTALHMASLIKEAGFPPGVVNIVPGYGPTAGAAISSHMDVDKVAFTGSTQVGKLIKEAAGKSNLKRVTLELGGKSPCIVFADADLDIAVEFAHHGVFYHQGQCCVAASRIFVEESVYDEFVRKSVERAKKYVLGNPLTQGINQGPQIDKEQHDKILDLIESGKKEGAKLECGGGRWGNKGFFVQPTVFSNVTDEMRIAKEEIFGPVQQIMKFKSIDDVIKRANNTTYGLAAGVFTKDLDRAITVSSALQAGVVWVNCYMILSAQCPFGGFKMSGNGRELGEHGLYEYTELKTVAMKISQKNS
Assay: Evaluated in vivo for inhibition of liver mitochondrial aldehyde dehydrogenase activity 2 hour after administering into rats, at a dose of 1.25 mmol/kg
Assay type: organism-based
Settings: scale: nmol of acetaldehyde(AcH) oxide per minute per mg of protein
Procedure, shortened: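 Rats given 1.25 mmol/kg ip; controls given saline. Killed 2 h later. Intact liver mitochondria prepared at 0 °C and kept cold until assay. After 5-min preincubation at 38 °C, 200 nmol AcH added. Quenched after 5 min with HClO₄. Activity given as nmol AcH oxidized/min/mg protein (Lowry), mean ± SEM.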

Activity | Structure (SMILES)
2.68 | c1ccc(CNC2CC2)cc1
3.48 | CN(Cc1ccccc1)C1CC1
